Read-outs that look alike come from different tables or passages of the source.
Columns and labels:
Assay type in all cases: cell-based
[1] = tested on: A549 human adenocarcinomic alveolar basal epithelial cells; assay: MTT antiproliferative activity, A549; settings: read-out: IC50, A549
Outline: (§1)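 Cells were pre-incubated for 24 h at 37°C in 5% CO2. Medium was replaced with test compound at 10−4, 10−5, 10−6, 10−7 and 10−8 M for 72 h at 37°C. After a PBS wash, MTT was added for at least 4 h at 37°C and OD was read at 570 nm. IC50 (50% cell killing) came from percent viability versus log concentration; mean ± SEM, n=3.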

[2] = tested on: MCF-7 human breast cancer cells; assay: MTT antiproliferative activity, MCF-7; settings: read-out: IC50, MCF-7
Outline: as §1

[3] = tested on: B16F10 mouse melanoma cells; assay: MTT antiproliferative activity, B16F10; settings: read-out: IC50, B16F10
Outline: as §1

[4] = tested on: Helf human embryonic lung fibroblast; assay: MTT antiproliferative activity, Helf; settings: 72 h, read-out: IC50, Helf
Outline: as §1

[5] = tested on: HCT-116 human colon cancer cells; assay: MTT antiproliferative activity, HCT-116; settings: read-out: IC50, HCT-116
Outline: as §1

[6] = tested on: human normal liver cells (L02); assay: MTT antiproliferative activity, L02; settings: 72 h, read-out: IC50, L02
Outline: as §1

[7] = tested on: selected malignant cell lines (B16F10, MCF-7, HCT-116, A549, HepG2); assay: MTT antiproliferative activity, selected malignant cell lines as a panel; settings: 72 h, read-out: IC50 values, range over the selected malignant cell lines
Outline: as §1

[8] = tested on: HepG2 human hepatocarcinoma; assay: MTT antiproliferative activity, HepG2; settings: read-out: IC50, HepG2
Outline: as §1

[9] = MTT, mean ± SEM, n=3, normal cells

| Structure (SMILES) | IC50 ([1]; Homo sapiens, A549, 72 h) [µM] | IC50 ([2]; Homo sapiens, MCF7, 72 h) [µM] | IC50 ([3]; Mus musculus, B16-F10, 72 h) [µM] | IC50 ([4]; Homo sapiens, HELF) [µM] | IC50 ([5]; Homo sapiens, HCT-116, 72 h) [µM] | IC50 ([6]; Homo sapiens) [µM] | IC50 [7] [µM] | IC50 ([8]; Homo sapiens, HepG2, 72 h) [µM] | IC50 ([1]; MTT, 72 h, mean ± SEM, n=3) [µM] | IC50 ([2]; MTT, 72 h, mean ± SEM, n=3) [µM] | IC50 ([3]; MTT, 72 h, concentration that caused 50% cell killing, mean ± SEM, n=3) [µM] | IC50 [4, 9] [µM] | IC50 ([5]; MTT, 72 h, mean ± SEM, n=3) [µM] | IC50 [6, 9] [µM] | IC50 ([8]; MTT, 72 h, mean ± SEM, n=3) [µM] |
| --- | --- | --- | --- | --- | --- | --- | --- | --- | --- | --- | --- | --- | --- | --- | --- |
| C=C(C)[C@@H]1CC[C@]2(C(=O)O)CC[C@]3(C)[C@H](CC[C@@H]4[C@@]5(C)CC[C@H](O)C(C)(C)[C@@H]5CC[C@]43C)[C@@H]12 [BA, Betulinic acid] | 38.3 ± 5.9 | 17.5 ± 1.72 | 27 ± 2.5 | 62 ± 8.61 | 27.3 ± 3.28 | 96.3 ± 7.99 | 17.5 to 38.3 | 30.4 ± 5.14 | – | – | – | – | – | – | – |
| N.N.[Cl][Pt][Cl] [Cisplatin] | – | – | – | – | – | – | – | – | 12.7 ± 1.85 | 7.83 ± 0.52 | 11.7 ± 0.95 | 21.8 ± 3.03 | 9.45 ± 1.04 | 9.17 ± 0.83 | 4.77 ± 0.62 |
